# Active and inactive are the calls of the source. No cut-off for these calls is given here.
# Legend:
# [1] = Upregulation of beta-major globin gene expression in MEL cells at 5 mM after 24 to 96 hrs by RT-PCR analysis; assay type: functional, cell-based; conditions: Mus musculus
# Procedure, shortened: (§1)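 MEL cells were treated with 10^-4 M agent or 5 mM HMBA for 0, 24, 48, 72 and 96 h, with untreated cells as control. Cells were washed in PBS. Total cytoplasmic RNA (1 µg/reaction) was extracted by acid guanidinium thiocyanate-phenol-chloroform and run in one-step RT-PCR: 50 °C 30 min, 94 °C 2 min, then 30 cycles of 94/58/72 °C, then 72 °C 10 min. β-major globin primers were used with β-actin as internal control.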
# [2] = test system: MEL; assay: Induction of cell differentiation in MEL cells assessed as hemoglobin accumulation at 5 mM by after 24 to 96 hrs by spectrophotometry; assay type: functional, cell-based; conditions: Mus musculus
# Procedure, shortened: (§2)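 MEL cells (1.0 x 10^5 cells/mL, DMEM/10% FBS/1% PS, 37 °C, 5% CO2) were treated with 10^-4 M agent or 5 mM HMBA, alongside untreated controls. Total cellular Hb was measured spectrophotometrically in samples taken over a 24–96 h time course.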
# [3] = Growth inhibition of MEL cells at 0.01 to 100 uM after 48 hrs relative to control; assay type: functional, Mus musculus
# Procedure, shortened: (§3)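 MEL cells seeded at 1.0 x 10^5 cells/mL in DMEM with 10% v/v FBS and 1% PS, 37 °C, 5% CO2. Agents dissolved in DMSO (final DMSO below 0.5% v/v) and tested at 0.01–100 µM for 48 h. Cells counted by Neubauer hemocytometer. Growth given as percentage of untreated control.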
# [4] = Induction of cell differentiation in MEL cells at 100 uM after 96 hrs by benzidine staining; assay type: functional, Mus musculus
# Procedure, shortened: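 MEL cells were seeded at 1.0 x 10^5 cells/mL in DMEM with 10% FBS and 1% PS at 37 °C, 5% CO2, then exposed to 100 µM agent in DMSO (final DMSO below 0.5% v/v) for 96 h. HMBA 5 mM served as positive control. Hb-producing cells were scored by benzidine-H2O2 staining and reported as percentage benzidine-positive.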
# [5] = test system: MEL; assay: Growth inhibition of MEL cells after 48 hrs; assay type: functional, cell-based; conditions: Mus musculus; procedure, shortened: as §3
# [6] = Upregulation of beta-major globin gene expression in MEL cells at 0.1 mM after 24 to 96 hrs by RT-PCR analysis; assay type: functional, cell-based; conditions: Mus musculus; procedure, shortened: as §1
# [7] = test system: MEL; assay: Induction of cell differentiation in MEL cells assessed as hemoglobin accumulation at 0.1 mM by after 24 to 96 hrs by spectrophotometry; assay type: functional, cell-based; conditions: Mus musculus; procedure, shortened: as §2
# [8] = Growth inhibition of MEL cells at 0.1 mM after 96 hrs; assay type: functional; conditions: Mus musculus, read-out: GI
# Procedure, shortened: (§4)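 Exponentially growing MEL cells (1.0 x 10^5 cells/mL, DMEM/10% FBS/1% PS, 37 °C, 5% CO2) were exposed to 10^-4 M agent in DMSO. Untreated cultures served as control and HMBA 5 mM as reference. Samples were removed at various intervals up to 96 h and counted by hemocytometer. Growth was expressed as absolute number or as percentage of control.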
# [9] = test system: MEL; assay: Growth inhibition of MEL cells at 0.1 mM; assay type: functional, cell-based; conditions: Mus musculus, TDE = time-dependent effect; procedure, shortened: as §4
Compound,Activity [1],Activity [2],growth inhibition (GI) [3] [%],Activity [4] [%],growth inhibition (GI) [5],Activity [6],Activity [7],inhibition of growth at 100 µM [8] [%],growth inhibition (GI) [9]
CC(=O)NCCCCCCNC(C)=O,Active,Active,–,–,–,–,–,–,–
c1ccn(-c2nnn(CCCCCCCn3nnc(-n4cccc4)n3)n2)c1,–,–,30,5,Dose-dependent effect,–,–,–,–
CNC(=O)c1cccn1-c1nnn(CCCCCCn2nnc(-n3cccc3C(=O)NC)n2)n1,–,–,30,5,Dose-dependent effect,–,–,–,–
c1ccn(-c2nnn(CCCCCn3nnc(-n4cccc4)n3)n2)c1,–,–,30,5,Dose-dependent effect,–,–,–,–
c1ccn(-c2nnn(Cc3ccc(Cn4nnc(-n5cccc5)n4)cc3)n2)c1,–,–,30,5,Dose-dependent effect,–,–,–,–
c1ccn(-c2nnn(CCCCCCn3nnc(-n4cccc4)n3)n2)c1,–,–,30,30,Dose-dependent effect,Active,Active,> 75,tde

# — ChEMBL document CHEMBL1955744, “Bis-pyrrolyl-tetrazolyl derivatives as hybrid polar compounds: A case of lipophilic functional bioisosterism with bis-acetamides” (2012)
